Key:
β‐clamp [1] = target: T1, β‐clamp (Escherichia coli, UniProt P0A988); experiment: Calculated fraction of β‐clamp bound / saturation level; type: binding, E. coli; settings: NMR titration, 200 μM β‐clamp with up to 800 μM peptide
Method in brief: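 Fraction of β-clamp bound computed from the quadratic single-site equation using total protein concentration, total ligand concentration and K_D. […]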

β‐clamp [2] = target: T1, β‐clamp; settings: literature values; ref [34], [35]; cited from earlier work

T1 sequence (P0A988 whole entry): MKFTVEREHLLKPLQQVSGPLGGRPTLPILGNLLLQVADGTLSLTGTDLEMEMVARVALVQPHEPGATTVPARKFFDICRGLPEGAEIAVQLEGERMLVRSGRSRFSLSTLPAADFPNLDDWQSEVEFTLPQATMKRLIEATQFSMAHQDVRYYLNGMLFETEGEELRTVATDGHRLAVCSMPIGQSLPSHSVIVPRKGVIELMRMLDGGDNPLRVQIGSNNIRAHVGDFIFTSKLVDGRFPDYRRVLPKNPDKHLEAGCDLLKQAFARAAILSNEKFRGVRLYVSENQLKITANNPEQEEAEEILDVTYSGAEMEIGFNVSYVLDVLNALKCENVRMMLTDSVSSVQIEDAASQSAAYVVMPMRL

Substance: NH3 ^+‐GWLDPQMERQLVLGL‐COO^— [pol IV*]
- saturation level of β‐clamp (β‐clamp [1]): > 98%
- Kd (β‐clamp [2]): 2 to 8 µM

From paper PMC12594201 (Proteins, 2025)
